Measurements taken from ChEMBL document CHEMBL4513216, “Probing the Open Global Health Chemical Diversity Library for Multistage-Active Starting Points for Next-Generation Antimalarials” (ACS Infect Dis, 2020).

Assay: Toxicity liver stage against HepG2, at 10uM
Format: cell-based
Design: test concentration 10 uM, cell line HepG2-A16-CD81EGFP
Conditions: human, HepG2-A16-CD81EGFP cells; read-out: INHIBITION
In short: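 Uninfected HepG2-A16-CD81EGFP cells, 3 × 10^3 per well, 1536-well, plated on prespotted compound at 10 μM final, parasite-free screening media added to match infected plates; puromycin 10 μM positive, DMSO 0.5% negative; run in parallel with 48 h PbLuc assay at 37 °C, 5% CO2; viability by CellTiter-Glo luminescence, normalized to controls.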

Structure (SMILES) | cytotoxicity at 10 µM
CC(C)c1nnc(NC(=O)CCC(=O)NCC2CCCO2)s1 (stereo not given) | -9.58%
Cc1ccc(S(=O)(=O)NC[C@H]2OC[C@@H](NCc3cccs3)[C@@H]2O)cc1 | -3.24%
Cc1ccn2c(=O)cc(CSCC(=O)Nc3nnc(C(C)C)s3)nc2c1 | -8.93%
CCc1ccccc1NCc1nc2[nH]c(C)c(C)c(=O)n2n1 | 7.98%
COC(=O)CSc1nnc(CCNC(=O)OC(C)(C)C)o1 | 4.34%
COc1ccc2c3c1CN(C(C)=O)CC3=CC(C)(C)CO2 | 10.1%
COC1CN(C(=O)OCC(C)C)CCC(=O)N(C)c2ccccc21 (stereo not given) | -0.321%
O=C(Nc1cccnc1-n1cc(Cl)cn1)C1CCCCC1 | -39%
Cc1nn(C)c(C)c1C1SCC(=O)Nc2c1c(O)nn2C(C)C (stereo not given) | -6.82%
O=C(Nc1ccc(Br)cc1F)c1ccc(N2CCOCC2)nn1 | 22.4%
CCOc1ccc(CNC(=O)c2cnc(OC)nc2)cc1 | -0.121%
Cc1ccccc1-c1csc2c(=O)[nH]c(N3CCCC(C(=O)O)C3)nc12 (stereo not given) | -3.16%
O=C(COc1ccc(Cl)cc1)Nc1cnc(N2CCOCC2)nc1 | -8.18%
Cn1cnc(S(=O)(=O)NCC(C)(O)c2ccc3c(c2)OCO3)c1 (stereo not given) | -4.44%
COCC(=O)N1CC[C@H]2[C@H]1CCN2CC(C)C | 1.18%
CCN1CC2(CC1=O)CN(C(=O)C(C)C)CCN(S(=O)(=O)CC)C2 (stereo not given) | 16%
Cc1ccc(N2CCO[C@H]3CN(C(=O)c4cccc(C)n4)C[C@H]32)nn1 | 4.94%
c1ccc(COC[C@]23COC[C@H]2CN(c2ncccn2)C3)nc1 | 2.14%
Cc1nc(Nc2ccc(Cl)cn2)sc1C(=O)NCCCN1CCCCC1 | 1.66%
CC(C)n1c(=O)c2sccc2n(CC(=O)Nc2ccccc2)c1=O | 8.02%
CCc1noc(C2CCCCN2C(=O)c2cc(C)n(C)n2)n1 (stereo not given) | 11.2%
O=C(Nc1cc(CCC2CCN(CCO)CC2)ccn1)c1ccccn1 | -4.03%

Structure (SMILES) | cytotoxicity at 10 µM
CN1CCNCC(Cc2cnc3ccccc3c2)C1 (stereo not given) | -12.4%
NC(=O)c1cccc(C2CCN(c3ncccn3)CC2)n1 | 0.00505%
CC(C)CN1CCCC1c1cc[nH]n1 (stereo not given) | 9.95%
COCCN1CCC(Cc2cnc(-c3ccccc3C(=O)O)cn2)CC1 | -11.9%
Cc1cc(-c2cnc(N3CCOCC3)nc2-c2ccc(C)s2)on1 | -5.72%
Cn1cc(CN2CCc3nc(-c4ccccn4)nc(O)c3C2)cn1 | -3.81%
Cc1nc(Nc2nccs2)cc(C2CCCN2C2CCOCC2)n1 (stereo not given) | -7.08%
OCc1c(Cl)ncn1-c1ccc(F)cc1 | 6.61%
Cc1ccc(F)c(S(=O)(=O)NCc2[nH]ncc2Br)c1 | 0.67%
CCN(CC)CC(=O)N1CCN(CCc2ccncc2)CC1 | -44.7%
CCOc1ncccc1NC(=O)N1CCOCC1C (stereo not given) | 10.3%
O=C(NCC(O)COc1ccccc1)Nc1nncs1 (stereo not given) | 0.555%
CN(C)c1ccc(C(=O)NCc2cccnc2-n2cncn2)cc1F | 2.84%
CNS(=O)(=O)c1cccc(C(C)NCc2cccc(C)c2C)c1 (stereo not given) | 9.44%
COCCN(Cc1ccc(F)cc1Cl)C(=O)c1ccccn1 | 11.8%
Cn1ncnc1CNc1ccc2c(c1)N(C(=O)OC(C)(C)C)CCC2 | 6.37%
Cc1ncc(CN(C)C(=O)Nc2cccc(CN3CCOC3=O)c2)s1 | -2.27%
CCSCc1cccc(NC2CCN(C)C2=O)c1 (stereo not given) | 1.18%
CCCc1nc(CNc2cc(CS(C)(=O)=O)ccc2Cl)no1 | -2.07%
CC(C)Nc1cccc(CNC(=O)N2CCC[C@@H]2CO)c1 | 1.96%
Cc1cscc1C(=O)Nc1cc(CSCCO)ccn1 | -25.5%
CC(C)c1ccc(CNC(C)c2ccc(S(=O)(=O)N(C)C)cc2)cc1 (stereo not given) | 32.6%

Structure (SMILES) | cytotoxicity at 10 µM
Cc1csc(C(C#N)C(=O)NCc2ccccc2)n1 (stereo not given) | 4.02%
CS(=O)(=O)c1ccc(C(=O)NCc2nc3cc(F)ccc3[nH]2)cc1 | -3.34%
CC(C)CSCCCNC(=O)C1CCC1 | -4.47%
CC(=O)N(C)Cc1ccccc1NC(=O)N(C)CCc1cccs1 | -10.4%
COCC(C)N(C)C(=O)NC1CCN(c2ncccn2)CC1 (stereo not given) | -12.5%
CS(=O)(=O)Cc1nc(CN2CCC(C(F)(F)F)CC2)cs1 | -10.9%
N#Cc1ccc(CNC(=O)NCCNC(=O)C2CCCC2)c(F)c1 | 4.17%
CCC(=O)N1CCC2(C=C(C(=O)N(C)C)c3ccccc32)CC1 | -87.3%
Cc1cccc(CN2C[C@@H]3CN(C(=O)C4CCOC4)C[C@@H]3C2=O)c1 (stereo not given in full) | -114%
O=C(c1ccoc1)N1CCC2(CCCN(c3ncc(F)cn3)C2)C1 (stereo not given) | -98.3%
Cn1nc(C(=O)N2CCOCC2)c2c1CN(CC1CCC1)C2 | -103%
Cn1nc(COc2cccnc2)c2c1CCN(c1ncccn1)C2 | -105%
C=C(C)COc1cccc(C(=O)N2CCC3(CCOCC3)CC2)c1 | -47.1%
c1csc(CN2CCCN(c3ccc(Cn4ccnc4)cn3)CC2)c1 | -18.2%
Cc1n[nH]c(C)c1CCC(=O)NCC1COc2ccccc2C1 (stereo not given) | -40.2%
Cc1ncsc1C(=O)NCc1cccnc1N(C)CCc1ccccn1 | -14.5%
CCN1CC2(CCN(C(=O)C(C)Oc3ccc(F)cc3F)CC2)OC1=O (stereo not given) | -1.98%
Cc1cc(N2CCC(CO)(CC3CCCCO3)CC2)nc2ccccc12 (stereo not given) | 5.51%
Nc1nccc(N2CCNC(C(=O)NCc3ccccn3)C2)n1 (stereo not given) | -48.5%
CCOc1ccnc(NCc2nc(C)cc(C(F)(F)F)n2)n1 | -10.1%
Cc1cc(F)ccc1S(=O)(=O)N1C[C@@H](C)[C@@](C)(O)C1 | -7.25%
CC(=O)Nn1c(C)cc(CN2CCC(C(=O)N3CCCC3)CC2)c1C | 1.57%

Structure (SMILES) | cytotoxicity at 10 µM
Cc1nc[nH]c1-c1nccn1-c1cccc(CN2CCCC2)c1 | 4.36%
CCCN1CCC(CC(=O)N[C@H](C(=O)O)c2cccc(F)c2F)CC1 | 3.78%
CCc1cc(NCc2cc3n(n2)CCCN(S(C)(=O)=O)C3)nc(C)n1 | -1.52%
CN1CCC(N(CCc2ccccc2)C(=O)c2ccc(C#N)cc2)CC1 | -2.37%
Cc1nc2ccccc2nc1NCc1nnc2n1CCC2 | -1.8%
CCn1ccnc1CN(C)c1cc(C2CC2)ncn1 | -47.9%
CC(C)CN1CC2(CCN(C(=O)C3CNC(=O)N3)CC2)CC1=O (stereo not given) | 2.18%
Cc1nn(C)c2nc(N(CCN(C)C)C3CCCC3)sc12 | -1.93%
CCc1ccc(NC(=O)CCN2CC(n3nc(C)cc3C)C2)cc1 | -8.03%
C=C(C)COc1cccc(CNCCc2nc(N)cc(O)n2)c1 | -47.1%
O=C1CCCCN1CCc1nc(-c2cccnn2)no1 | -5.67%
CC(C)c1cc(CN2CCC(CC(=O)O)CC2)no1 | -2.53%
COCc1cc(O)nc(C2CCCN(Cc3cc(OC)ccc3F)C2)n1 (stereo not given) | 4.42%
CCc1cc(C(=O)N2CCCC2c2nc(C)c(F)c(O)n2)on1 (stereo not given) | 0.626%
Cc1ccc(CCC(=O)N2CCC(Nc3cccnn3)CC2)cc1 | -5.36%
COCCN1CCC(CNC(=O)C2(c3ccc(Br)cc3)CCCC2)C1 (stereo not given) | -5.3%
O=C1NCCN1C1CCN(Cc2coc(-c3ccc(F)cc3)n2)CC1 | -3.52%
Cn1cc(CN2CCCN(C(=O)c3ccc4ccccc4n3)CC2)cn1 | -1.9%
Cc1ccc(-c2nnc(CN3CCn4c(nnc4C4CC4)C3)o2)cc1 | -6.37%
COc1c(C2CCCN2Cc2nc(C3CC3)no2)c(C)nn1C (stereo not given) | -1.79%
COc1cc(Cl)ccc1C(=O)NCc1nncn1C | -4.35%
Cc1ccc(N(C)S(=O)(=O)c2cc(C(=O)O)cs2)cc1 | 0.0898%

Structure (SMILES) | cytotoxicity at 10 µM
CCOc1ccc(Cl)c(C(=O)N2CCN(c3cnccn3)CC2)n1 | -4.89%
CC(C)c1n[nH]c(C2CN(C(=O)c3csnn3)CCO2)n1 (stereo not given) | -4.89%
COc1cc(C)ccc1OCCC(=O)N1CCCC1Cn1cccn1 (stereo not given) | -7.81%
Cn1ncc2c(=O)[nH]c(CN3CCC(Cc4ccccc4)CC3)nc21 | -2.28%
CCN(CC)C(=O)Cn1ccc2cc(NC(=O)C3CC3)ccc21 | -3.87%
Cc1nc(-c2ccsc2)ccc1C(=O)NCCC1CCCO1 (stereo not given) | -9.75%
Cc1nccn1C1CCCN(C(=O)c2cc(O)nc3ccccc23)C1 (stereo not given) | -6.9%
CN(CC1CCCCC1)C(=O)c1ccc(-n2ncc(C#N)c2N)cc1 | 0.347%
COc1ccc(CN2CCc3sccc3C2C)cc1CN1CCOCC1 (stereo not given) | -0.782%
CNC(=O)CN1CCOCC2(CCCN(Cc3ccc(F)cc3)C2)C1 (stereo not given) | 6.88%
c1csc(-c2noc(C3CN(Cc4ccc5c(c4)CCO5)C3)n2)c1 | -8.2%
c1cnn(CCCO[C@@H]2CC[C@H]3[C@H]2OCCN3CC2CC2)c1 | 5.93%
COc1ncc(C2(O)CCN(Cc3c(F)cccc3F)CC2)c(OC)n1 | 5.29%
O=C(Cc1ccsc1)N1C[C@@H]2OCCN(c3cnccn3)[C@@H]2C1 | 11.6%
Cc1ncnc2c1CCN(CC(=O)N(C)C)CC2 | -101%
CN(C)Cc1cnc2n1CCN(C(=O)Cc1ccc(F)cc1)CC2 | -8.96%
CN(C)CC(=O)N1C[C@H]2CCC[C@@]2(COc2ccccn2)C1 | 3.88%
O=C(c1ccccc1)N1C[C@@H]2CCCO[C@@H]2[C@H](N2CCCC2)C1 | -2.02%
Cc1ccc(C(=O)N2C[C@@H]3CCCO[C@@H]3[C@H](N3CCOCC3)C2)cn1 | -3.4%
CCN1CCO[C@]2(CCC[C@H]2COCc2csc(C)n2)C1 | 0.153%
CN(C)C(=O)Cn1c2c(ccc1=O)CCN(Cc1cnn(C)c1)CC2 | 0.886%
Cc1cc(C(=O)N2C[C@@H]3C(CN(C)CCCn4cccn4)[C@@H]3C2)c(C)o1 (stereo not given in full) | -55.4%
